ABHD5-PLIN5 inh – blocks binding of human ABHD5 to perilipin-5; Q00G26+Q8WTS1; Split G. princeps luciferase complementation, luminescence, 4 h; inhibition, % at 4 µM; actives 0.78% (n = 360,000);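 active = inhibition above the mean inhibition across every tested compound plus 3 SD, cut at about 22% in these data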;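 note: 0% = DMSO only wells and the 100% control is not disclosed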
Target sequence (Q00G26 whole entry, looked up): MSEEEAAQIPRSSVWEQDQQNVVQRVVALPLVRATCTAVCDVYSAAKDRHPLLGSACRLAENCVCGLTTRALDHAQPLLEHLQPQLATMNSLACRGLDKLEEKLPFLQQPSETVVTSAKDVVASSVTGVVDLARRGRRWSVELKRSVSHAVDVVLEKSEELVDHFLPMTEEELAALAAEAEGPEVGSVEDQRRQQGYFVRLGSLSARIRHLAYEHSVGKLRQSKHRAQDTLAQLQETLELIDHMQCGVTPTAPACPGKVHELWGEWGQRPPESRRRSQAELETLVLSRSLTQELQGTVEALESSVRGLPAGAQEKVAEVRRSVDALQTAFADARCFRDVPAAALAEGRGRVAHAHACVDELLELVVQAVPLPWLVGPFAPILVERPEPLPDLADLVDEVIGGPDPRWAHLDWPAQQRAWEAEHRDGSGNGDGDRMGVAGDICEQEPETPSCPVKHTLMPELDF
Target sequence (Q8WTS1 whole entry, looked up): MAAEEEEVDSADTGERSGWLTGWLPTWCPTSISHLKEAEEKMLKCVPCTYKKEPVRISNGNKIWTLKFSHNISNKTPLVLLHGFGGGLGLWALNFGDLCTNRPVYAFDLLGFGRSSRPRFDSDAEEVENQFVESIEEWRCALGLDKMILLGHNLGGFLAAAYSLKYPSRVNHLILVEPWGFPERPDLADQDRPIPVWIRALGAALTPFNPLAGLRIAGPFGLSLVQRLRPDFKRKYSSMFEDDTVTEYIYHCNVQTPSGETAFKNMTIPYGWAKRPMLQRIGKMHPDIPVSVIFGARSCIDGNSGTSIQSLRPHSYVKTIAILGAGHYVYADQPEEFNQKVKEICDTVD
Mdm2-MdmX inh – human Mdm2/MdmX binding inhibition; SaOS-2 split-luciferase Mdm2/MdmX complementation, luminescence; inhibition, % at 8 µM; actives 3% (n = 330,000); AID 485346;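 active = inhibition of at least 50% at 8 µM in the primary screen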
UPR XBP1 act – adaptive UPR (XBP1) activation; CHO-XBP1 luciferase reporter, IRE1-XBP1 UPR activation, luminescence; percent of tunicamycin response, DMSO as zero; activation, % at 20 µM; actives 0.33% (n = 330,000); AID 463104;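 active = versus positive control, 20 µM dose yields 30% or more activation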;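 note: 100% = tunicamycin at 10 µg/mL and 0% = DMSO only wells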
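incubation = overnight seeding at 37 °C, 6 h compound treatment at 37 °C | assay system = CHO-XBP1 cells stably carrying IRE1-XBP1-driven luciferase reporter | input = 1000 cells per well | detection = luciferase luminescence | dosing = single point, 20 µM final compound, 1% DMSO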
Granule exo inh – blocks lytic granule exocytosis | TALL-104 LAMP-1 surface exposure, flow cytometry; cells stimulated with thapsigargin and PMA | inhibition, % at 10 µM | actives 0.66% (n = 360,000) | AID 651702;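 active = inhibition above about 55%, limit read from the data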
UPR CHOP act – apoptotic UPR (CHOP) activation | AID 449763 | actives 0.34% (n = 330,000) | CHO-CHOP luciferase reporter, luminescence; percent of tunicamycin response over DMSO baseline | activation, % at 10 µM;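 active = at 10 µM dose, activation of 40% or more, normalized to positive control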;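 note: 100% = tunicamycin at 10 µg/mL and 0% = DMSO alone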
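Test system: CHO-CHOP cells, stable luciferase reporter of PERK-eIF2a-CHOP signalling | Quantity: 500 CHO-CHOP cells per well | Buffer or medium: F12 plus 10% serum | Compound dosing: 10 µM single point, 0.5% DMSO | Schedule: 6 h compound treatment, 37 °C | Signal: Luciferase luminescence | Control set: Tunicamycin high control, DMSO low control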
Mdm2-MdmX conf – human Mdm2/MdmX binding inhibition, confirmed; actives 55% (n = 10,000); luminescent assay; shares compounds with Mdm2-MdmX inh; inhibition, % at 8 µM; in the data active = inhibition above about 40%
FLuc counter – inhibits full-length luciferase, flagging false Mdm2/MdmX hits | SaOS-2 full-length luciferase counterscreen, luminescence | inhibition, % at 8 µM | actives 77% (n = 6,200) | shares compounds with Mdm2-MdmX inh | AID 504607;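 active = mean inhibition at 8 µM reaching about 37%, which flags the compound as non-specific, limit read from the data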;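 note: p53-null SaOS-2 cells with luciferase driven by a doxycycline-inducible promoter; compound on cells about two nights before reading with doxycycline added after day one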
Starred values were filed as active, the others as inactive; . = not tested or not shown; ! = not confirmed by another sample. Compounds with a hit are over-represented: about 4% of the library has one in this group of screens.

SMILES	ABHD5-PLIN5 inh	Mdm2-MdmX inh	UPR XBP1 act	Granule exo inh	UPR CHOP act	Mdm2-MdmX conf	FLuc counter
O=C(O)CNC(=O)C(CS)Cc1ccccc1 (centres undefined)	0	-14	-8	-5	-2	.	.
Cc1ccnc(NC(=S)N2CCN(c3cccc(C(F)(F)F)c3)CC2)c1	-2	75*	7	2	2	77*	46*
CCC(CC)NC(=O)Nc1cccc(C)c1C	0	5	-1	-8	-3	.	.
O=S1(=O)CC(O)C(Nc2ccc(Cl)cc2)C1 (centres undefined)	2	-1	-1	0	1	.	.
O=C(NCC(c1cccs1)N1CCOCC1)c1cn(-c2ccccc2)nc1-c1ccc(Cl)cc1 (centres undefined)	1	63*	-1	4	2	25	.
CCCCN(C)C(=O)c1cn(CC)c2nc(C)ccc2c1=O	4	0	-2	1	-2	.	.
COc1ccccc1-c1cc(C(=O)N/N=C/c2cccs2)c2ccccc2n1	-3	66*	-4	-3	1	35	.
CCCCCC(=O)Nc1ccc2ccccc2c1	0	-40	3	-2	6	.	.
Clc1ccc(/C=C/c2nc(Cl)c(-c3ccc(Cl)cc3)c(Cl)n2)cc1	5	27	-4	5	-2	.	.
O=C(/C=C/c1cccc(C(F)(F)F)c1)Nc1cccc(C(F)(F)F)c1	-6	91*	6	9	5	31	57*
COC(=O)CCC(=O)NC(=S)Nc1sc(C)c(C)c1C(N)=O	-3	61*	14	8	2	58*	91*
COc1ccc(C2=NN(CCC(=O)NCc3cccs3)C(=O)CC2)cc1	-2	23	-1	-1	1	.	.
Cc1ccc(C(=O)/C=C\C(=O)c2ccc(C)cc2)cc1	18	.	.	55	.	.	.
Cc1ccc(C(=O)COC(=O)COc2ccccc2[N+](=O)[O-])s1	-3	-6	-3	-3	0	.	.
CN(C)c1ccnc2sc(C(N)=O)c(N)c12	-11	97*	2	20	-1	81*	21
Cc1ccccc1N(C(=O)Cc1c[nH]c2ccccc12)C(C(=O)NC1CCCCC1)c1ccco1 (centres undefined)	-5	20	6	-2	2	.	.
c1ccc(Cc2ccc(OCCCNC3CCCC3)cc2)cc1	.	39	0	.	0	.	.
O=C(CCN1C(=O)/C(=C/c2ccccc2Cl)SC1=S)NC1CCS(=O)(=O)C1 (centres undefined)	-1	3	-6	-3	-2	.	.
CCOc1ccc(CCN2C(=O)C(=O)N([C@H](CCCN(C)Cc3ccccc3)CNCc3ccccc3)C[C@@H]2C(C)C)cc1	.	66*	1	.	2	56*	58*
CC(=O)OCC(=O)Nc1ccc([N+](=O)[O-])cc1Cl	0	-20	2	2	-1	.	.
Cc1noc(-c2ccccc2)c1NC(=O)Nc1ccc2nc([C@H]3C[C@H](O)[C@@H](CO)O3)[nH]c2c1	-8	.	.	-5	.	.	.
COc1ccc(S(=O)(=O)Nc2ccccc2C(=O)NCc2cccnc2)cc1C	4	-22	-1	-2	1	.	.
CCC(C(=O)O/N=C(\N)c1ccc(C)cc1)c1ccccc1 (centres undefined)	0	51*	4	0	0	18	.
COc1ccc(NC(=O)c2cc(C3CCCCN3C(=O)C3CC3)on2)c(C)c1 (centres undefined)	-5	.	.	9	.	.	.
CCOC(=O)c1oc2ccc(CNC(C)(C)C)c(Cl)c2c1C	-5	3	0	3	0	.	.
SMILES	ABHD5-PLIN5 inh	Mdm2-MdmX inh	UPR XBP1 act	Granule exo inh	UPR CHOP act	Mdm2-MdmX conf	FLuc counter
Cc1ccc(S(=O)(=O)N2CCOCC2)cc1C(=O)N1CCc2ccccc21	-5	30	-1	-2	1	.	.
Cc1ccc(F)c([C@H]2C3C=CCC(c4ccccc4)C3C(=O)N2Cc2ccccc2)c1 (some centres undefined)	-14	58*	2	42	4	24	.
C#Cc1ccc([C@@H]2C=C(C(=O)N3CCN(Cc4ccccc4)CC3)O[C@H](OCCCCO)C2)cc1	4	57*	1	-2	7	77*	37*
COc1ccc(-c2cc(C(=O)N3CCN(c4ccccc4O)CC3)c3ccccc3n2)cc1OC	11	65*	6	-5	6	35	.
CC1(C)Cc2c(sc(NC(=O)Nc3ccccc3)c2C(N)=O)CO1	2	-32	6	26	9	.	.
CCOC(=O)c1sc(NC(=O)CCCCCN2C(=O)c3cccc4cccc(c34)C2=O)nc1C	0	.	.	7	.	.	.
COC(=O)c1[nH]c2c(c1C)C(=O)CC(c1cccs1)C2 (centres undefined)	-3	60*	7	-5	-2	58*	74*
C/C(=N\NC(=O)c1ccc(O)cc1)c1ccc2c(c1)OCCO2	11	4	4	2	3	.	.
O=C(Nc1ccc(Cl)c([N+](=O)[O-])c1)Nc1nc2ccccc2s1	.	85*	0	.	2	40	85*
COc1ccccc1C(CC(=O)Nc1ccccc1C)c1ccc(OC(C)C)cc1 (centres undefined)	-1	19	-1	-3	13	.	.
CCOc1ccccc1NC(=O)c1cc(-c2cc(OC)c(OC)c(OC)c2)nc2ccccc12	8	55*	4	35	4	30	.
NC(=O)CC(NC(=O)Cc1ccc(Br)cc1)c1ccc(NCc2cc(F)ccc2F)c([N+](=O)[O-])c1 (centres undefined)	5	55*	0	-9	-2	-10	.
COC(=O)c1cc2sccc2n1Cc1nc(-c2cccc(Cl)c2)oc1C	-8	9	-1	-1	1	.	.
CCOC(=O)c1sc(NC(=S)NC(=O)c2cccc(Cl)c2)c(C(=O)OCC)c1C	-1	19	-1	3	22	.	.
CC1=CC(=O)C(C(C)C)=C/C1=C(\c1cc(C(C)C)c(OP(=O)(O)O)cc1C)c1ccccc1C(=O)O	-5	75*	-6	5	1	68*	50*
CC(=O)Nc1cccc(-c2nc3ccccc3o2)c1	6	11	0	-2	4	.	.
Cc1sc2nc(SCC(=O)NCc3ccco3)n(-c3ccccc3)c(=O)c2c1C	-1	14	3	14	0	.	.
O=c1cc(CSc2ccc(Cl)cc2)nc(-c2ccccn2)[nH]1	-4	89*	21	4	30	78*	31
